# EBV gp42 block: EBV gp42 inhibition; Q1HVG2; Fluorescence polarization binding assay, mP read-out; inhibition, % (tested at 21.74 µM); 220,000 compounds, 0.42% hits; AID 1085; in the data active = inhibition above about 50%
# Target sequence (Q1HVG2 whole entry, looked up): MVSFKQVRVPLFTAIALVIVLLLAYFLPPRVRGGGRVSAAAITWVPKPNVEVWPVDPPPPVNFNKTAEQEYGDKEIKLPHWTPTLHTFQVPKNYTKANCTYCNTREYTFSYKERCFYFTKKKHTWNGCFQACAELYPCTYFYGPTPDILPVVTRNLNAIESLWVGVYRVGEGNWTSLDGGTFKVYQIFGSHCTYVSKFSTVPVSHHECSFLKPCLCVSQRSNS
# Mcl1 Bid PPI: disrupts binding of human Mcl-1 to Bid peptide; 220,000 compounds, 0.97% hits; AID 1021; Q07820; inhibition, % at 21.7 µM; TR-FRET Mcl-1/Bid-Dy647 peptide binding, 1536-well;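 active = compounds that cut the binding signal by more than half at the single screening dose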;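 also: His-tagged Mcl-1 with europium anti-His antibody binding Bid BH3 peptide; 0% = Mcl-1 plus peptide wells and 100% = peptide-only wells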
# Target sequence (Q07820 whole entry, looked up): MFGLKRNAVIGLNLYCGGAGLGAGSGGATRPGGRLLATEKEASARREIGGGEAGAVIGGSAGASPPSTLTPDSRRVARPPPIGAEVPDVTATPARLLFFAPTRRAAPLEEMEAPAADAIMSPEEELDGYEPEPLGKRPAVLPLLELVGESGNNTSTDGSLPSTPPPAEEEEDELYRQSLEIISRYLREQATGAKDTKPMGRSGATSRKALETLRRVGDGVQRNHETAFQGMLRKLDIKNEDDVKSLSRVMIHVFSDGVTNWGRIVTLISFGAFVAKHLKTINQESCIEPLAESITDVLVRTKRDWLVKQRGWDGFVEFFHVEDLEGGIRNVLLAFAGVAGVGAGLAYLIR
# MCL1 BIM primary: MCL1-BIM-BH3 interaction inhibition (human) | Q07820 | GST-MCL1 / FITC-Bim-BH3 fluorescence polarization | inhibition, % at 10.9 µM | 320,000 compounds, 0.68% hits;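 active = inhibition above the mean inhibition of all tested compounds plus 3 SD, set per campaign, cut at about 40% in these data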;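 also: 0% = DMSO wells and 100% = unlabeled Bim-BH3 peptide control; higher means more loss of mP so more displacement of Bim peptide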
# Bim-Mcl-1: inhibitors of Bim-Mcl-1 interaction, human | Q07820 | Bead-based flow cytometry, Bim peptide-Mcl-1 binding | inhibition, % at 10 µM | 190,000 compounds, 0.1% hits; in the data active = inhibition above about 40%;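 also: 0% = no compound tracer wells and 100% = peptide blocker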
# Mcl1-Noxa inh: Mcl-1/Noxa interaction inhibition; TR-FRET Mcl-1/Noxa peptide binding, 2 h; AID 1022; 220,000 compounds, 1.5% hits; inhibition, % at 21.7 µM; Q07820;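 active = compounds that cut the protein-peptide binding signal by more than 50% relative to plate controls in a single-dose test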;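 also: His-tagged Mcl-1 with rhodamine Noxa BH3 peptide and terbium anti-His antibody; 0% = Mcl-1 plus Noxa peptide wells and 100% = peptide-only wells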
# RBBP9 inh: inhibitors of human serine hydrolase RBBP9; O75884; recombinant RBBP9, FP-Rh probe fluorescence polarization; inhibition, % at 7.94 µM; 220,000 compounds, 0.2% hits;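 active = inhibition above the campaign mean of all tested compounds plus 3 SD, cut at about 14% in these data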;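 also: plate controls were DMSO wells with RBBP9 for no effect and wells lacking RBBP9 protein for full effect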
#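 Measured by: FP readout at 525/598 nm; material: recombinant human RBBP9; also added: Serine-hydrolase probe FP-Rh, 375 nM pre-mixing; medium: Tris buffer pH 8.0, NaCl, Pluronic; replication: one well per compound; doses: one concentration, 7.94 µM nominal, 0.794% DMSO; timing: preincubation 30 min plus labeling 45 min at 25 °C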
# * marks the source's active call; other numbers are inactive results; / = no result given. Rows were chosen to be rich in hits. Some 2.2% of all compounds tested hit in one or more screens of this group.
SMILES,EBV gp42 block,Mcl1 Bid PPI,MCL1 BIM primary,Bim-Mcl-1,Mcl1-Noxa inh,RBBP9 inh
CCC(C)NC(=O)c1ccc(CSCc2ccc(Cl)cc2)o1 (configuration not stated),/,/,7,/,/,/
COC(=O)c1cc(-c2ccc(C)o2)nc2ccccc12,-8,2,24,0,78*,-4
Cc1cc(C)nc(NN=C(c2ccccc2)c2ccccc2)n1,-4,-13,5,-1,7,-8
N=c1oc2cc(O)ccc2cc1C(=O)Nc1nc2ccccc2s1,54*,72*,-24,0,100*,-5
CCNc1nc(NCC)nc(OCC(=O)O)n1,-1,6,-3,/,-2,-12
CNc1ccc([N+](=O)[O-])cc1-c1nc2ccccc2[nH]c1=O,7,48,0,/,65*,7
CNc1ccc(Br)cc(C(=O)/C=C/c2cccc(OC)c2OC)c1=O,20,0,5,19,70*,5
CCc1c(C)nc2c(OC)cccc2c1SCCC(=O)O,-8,-4,-2,-2,6,-3
C=CCc1cccc2cc(C(=O)Nc3ccc(S(=O)(=O)Nc4nnc(CC)s4)cc3)c(=O)oc12,73*,72*,5,-5,107*,-4
COc1ccc(C2/C(=C(/O)c3ccc4c(c3)CC(C)O4)C(=O)C(=O)N2CCCn2ccnc2)cc1 (configuration not stated),/,/,-5,/,/,/
CCOC(=O)NC(=O)/C(C#N)=C/c1ccc(N(C)C)cc1,-154,82*,-89,/,-2,-5
O=S(=O)(c1ccc(NC(=S)NCc2cccnc2)cc1)N1CCCCC1,-10,96*,3,/,20,-13
COc1ccc(-c2cc(-c3ccco3)[nH]c(=O)c2C#N)cc1OC,6,-7,46*,/,15,-1
NNc1nc(-c2ccccc2Cl)nc2sc3c(c12)CCCC3,35,-126,39,-7,-59,-4
CCOCCn1c(=NC(=O)/C=C/c2ccccc2Cl)sc2cc(NC(C)=O)ccc21,-23,61*,1,-1,31,1
O=S(=O)(Nc1cc2nc3ccccc3nc2n1Cc1ccccc1)c1ccc(Cl)cc1,121*,-15,18,-19,29,-3
O=C1Nc2ccc(Cl)cc2C12Nc1ccccc1-c1nnc(SCc3ccccc3F)nc1O2 (configuration not stated),102*,4,8,-6,29,-1
O=C(CN1CCN(c2ccccn2)CC1)N1c2ccccc2Sc2ccc(C(F)(F)F)cc21,8,41,3,0,30,-2
O=[N+]([O-])c1cc(Oc2cccnc2)cc([N+](=O)[O-])c1,-9,10,5,-6,-9,3
Cc1ccc2cc(/C=C(\C#N)C(N)=O)c(N3CCCCC3)nc2c1,-12,2,-17,-6,19,-4
COC(=O)c1c(NC(=O)/C=C/C(=O)O)sc(Cc2ccccc2)c1C,2,-9,1,-5,14,-2
CCN(CC)Cc1cc2[nH]c3c4ccc(Cl)cc4ncc3c2cc1OC,-12,7,/,/,63*,-3
O=[N+]([O-])c1ccccc1CN1CCN(Cc2ccccn2)CC1,-9,59*,4,0,34,-3
c1ccc(CN=C2NN=C(c3cc4ccccc4o3)CS2)cc1,-18,-34,1,0,93*,-7
CC(C)n1c(CN(C)Cc2ccccc2)nc2c1c(=O)n(C)c(=O)n2C,/,/,0,/,/,/
SMILES,EBV gp42 block,Mcl1 Bid PPI,MCL1 BIM primary,Bim-Mcl-1,Mcl1-Noxa inh,RBBP9 inh
N#C/C(=C(/O)c1ccc(Cl)c([N+](=O)[O-])c1)c1nc2ccccc2[nH]1,-7,25,7,/,66*,-4
Cc1cccc(Nc2nnc(SC/C(O)=C(\C#N)c3nc4ccccc4[nH]3)s2)c1,8,-23,-2,-3,52*,-13
CC(C)NC(=O)COC(=O)/C=C/c1ccco1,6,-58,7,-6,24,-1
O=C(O)CCc1ccc(-c2ccc(Cl)cc2)o1,-21,95*,6,-2,18,-3
C=CCN1C(=O)/C(=C2/C(=O)N(CC(=O)O)c3ccccc32)S/C1=N/c1nccs1,19,-38,/,1,89*,7
Cc1ccc(NC(=O)c2ccc(Cl)c(N3C(=O)C=CC3=O)c2)cc1,-42,29,16,-8,57*,-10
CCCCn1c(N)c(NCc2ccccc2OC)c(=O)[nH]c1=O,-13,-82,17,2,-7,2
COc1ccccc1C(=O)NC(=O)COC(=O)c1cnc(C)cn1,/,/,-1,/,/,/
COC(=O)c1ccccc1NC(=O)CSc1nncn1-c1cccnc1,/,/,2,/,/,/
Cc1ccn2c(=O)nc(SCC(=O)N3CCCCC3)nc2c1,/,/,16,/,/,/
CSc1ccccc1NC(=O)c1noc2c1CCC2,14,-34,33,-2,66*,2
Cc1ccc(NC(=O)Cc2ccc3c(c2)OCCO3)cc1S(=O)(=O)N1CCCCC1,-26,-11,-6,/,4,-10
C/C(=N\NC(=O)c1ccc(OC2CCCC2)cc1)c1ccc(O)cc1,/,/,2,/,/,/
O=C(O)c1cc(-c2ccco2)nn1-c1ccc(Cl)cc1,27,-13,/,-2,81*,-8
Cc1ccc(C(=O)NNC(=O)CSc2nnc(C(C)C)n2C)cc1,/,/,1,/,/,/
COc1ccc(Nc2nc(Nc3ccc(OC)cc3OC)nc(N3CCN(C)CC3)n2)c(OC)c1,-4,-3,0,-1,15,-5
COc1cc(CNc2ccc(O)cc2)cc(Br)c1OCc1ccccc1F,7,95*,21,-3,29,6
O=C1C2C3C=CC(C2C(=O)N1c1cccc(O)c1)C1C2C(=O)N(c4cccc(O)c4)C(=O)C2C31 (configuration not stated),-4,-23,4,-5,94*,-3
OC[C@H]1OC(O)[C@H](O)[C@@H]1O (some centres not stated),/,/,-1,/,/,/
O=C(Nc1cc2cccc([N+](=O)[O-])c2oc1=O)c1cccs1,-7,-30,7,0,62*,-5
O=C(O)CC1S/C(=N/N=C/c2ccc(-c3ccc(Cl)cc3[N+](=O)[O-])o2)NC1=O (configuration not stated),-24,-29,16,-4,25,3
CCOC(=O)c1ccc(S(=O)(=O)NCC(c2ccc(N(C)C)cc2)c2c[nH]c3ccccc23)cc1 (configuration not stated),-7,-23,12,-2,15,0
CC1=C([N+](=O)[O-])C(c2ccc(Cl)cc2)NC(=O)N1 (configuration not stated),/,/,15,/,/,/
N#CC1=C(N)C(C#N)(C#N)C(c2ccncc2)C2CN(C(=O)OCc3ccccc3)CC=C12 (configuration not stated),-23,-26,14,-4,15,-6
CC(=C/c1ccccc1)/C=N/NC(=O)c1cnccn1,144*,-4,10,-2,/,-14
Cc1ccc(/C=C/C(=O)Nc2ccc(N(C)C)cc2)o1,-9,10,10,2,95*,4

# Compound activity (PubChem BioAssay)
